# ChEMBL document CHEMBL1140401, “Synthesis and pharmacological evaluation of Tic-hydantoin derivatives as selective sigma1 ligands. Part 2” (Bioorg Med Chem Lett, 2005)
# What was measured:
# Sigma 2 receptor = assay: Inhibitory activity against opioid sigma 2 receptor in rat cerebral cortex using [3H]DTG (+300 nM (+)pentazocine) as radio ligand at pH 7.5 for 120 min at 22 degree C; assay type: tissue-based
# MRC5 = assay: Cytotoxicity against a human diploid embryonic lung cell line (MRC-5 cells) using the colorimetric MTT assay; assay type: functional
# Method in brief: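 MRC-5 human embryonic lung cells were exposed to the compounds, and viability was read by colorimetric MTT assay. The read-out is the CC50.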
# [1] = molecular target: Sigma non-opioid intracellular receptor 1 (Cavia porcellus) (UniProt Q60492); assay: Selectivity index against opioid receptor sigma 1 versus cytotoxicity to that of inhibitory concentration
# Chain of Sigma non-opioid intracellular receptor 1 (Cavia porcellus) (Q60492 whole entry, looked up): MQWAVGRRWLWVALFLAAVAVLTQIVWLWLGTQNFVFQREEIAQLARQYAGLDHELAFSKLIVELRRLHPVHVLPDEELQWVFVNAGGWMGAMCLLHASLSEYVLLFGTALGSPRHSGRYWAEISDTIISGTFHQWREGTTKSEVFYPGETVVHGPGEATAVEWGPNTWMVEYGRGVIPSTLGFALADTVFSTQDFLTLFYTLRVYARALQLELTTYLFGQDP
smiles,measurement,setting,value
O=C1[C@@H]2Cc3ccccc3CN2C(=O)N1CCN1CCCCC1,IC50,Sigma 2 receptor,> 1 µM
CN(CCCCCc1ccccc1)CCN1C(=O)[C@@H]2Cc3ccccc3CN2C1=O,IC50,Sigma 2 receptor,> 1 µM
CN(CCCCN1C(=O)[C@@H]2Cc3ccccc3CN2C1=O)Cc1ccccc1,IC50,Sigma 2 receptor,> 0.1 µM
O=C1[C@@H]2Cc3ccccc3CN2C(=O)N1CCCNCCCCc1ccccc1,CC50,MRC5,31 µM
same,IS,[1],2950
CN(CCN1C(=O)[C@@H]2Cc3ccccc3CN2C1=O)Cc1ccccc1,CC50,MRC5,107 µM
same,IC50,Sigma 2 receptor,0.972 µM
same,IS,[1],23800
CN(CCCCCN1C(=O)[C@@H]2Cc3ccccc3CN2C1=O)Cc1ccccc1,CC50,MRC5,101 µM
same,IC50,Sigma 2 receptor,0.081 µM
same,IS,[1],20200
CN(CCCCN1C(=O)[C@@H]2Cc3ccccc3CN2C1=O)CCc1ccccc1,CC50,MRC5,106 µM
same,IS,[1],10700
CN(CCCN1C(=O)[C@@H]2Cc3ccccc3CN2C1=O)CCc1ccccc1,IC50,Sigma 2 receptor,0.021 µM
O=C1[C@@H]2Cc3ccccc3CN2C(=O)N1CCCNCc1ccccc1,IC50,Sigma 2 receptor,> 1 µM
CN(CCCN1C(=O)[C@@H]2Cc3ccccc3CN2C1=O)Cc1ccccc1,CC50,MRC5,196 µM
same,IC50,Sigma 2 receptor,0.502 µM
CN(CCCc1ccccc1)CCN1C(=O)[C@@H]2Cc3ccccc3CN2C1=O,CC50,MRC5,136 µM
same,IS,[1],10000
CN(CCCCc1ccccc1)CCN1C(=O)[C@@H]2Cc3ccccc3CN2C1=O,IC50,Sigma 2 receptor,0.358 µM
